Assay outcomes from PubChem BioAssay.
The list is not random: actives were taken first. Their share in the collection is about 2.8%.
14-3-3 Bad inh = disrupts binding of bovine 14-3-3 zeta to phospho-Bad peptide. TR-FRET 14-3-3zeta/Dy647-pBad peptide displacement, 1 h. P63103. actives 0.71% (n = 220,000). inhibition, % at 21.7 µM;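 active means inhibition above about 70%, limit read from the data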
Target sequence (P63103 whole entry, looked up): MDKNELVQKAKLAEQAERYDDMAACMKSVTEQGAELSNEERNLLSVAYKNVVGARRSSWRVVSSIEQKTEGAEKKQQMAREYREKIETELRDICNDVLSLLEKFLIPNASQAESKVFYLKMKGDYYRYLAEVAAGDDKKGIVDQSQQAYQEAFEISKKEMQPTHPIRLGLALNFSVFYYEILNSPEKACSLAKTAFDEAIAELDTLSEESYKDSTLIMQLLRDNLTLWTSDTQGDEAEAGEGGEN
NCF1 inh = blocks human p47phox regulatory protein of NADPH oxidases; P14598; p47phox/p22phox peptide binding, fluorescence polarization, 2 h; inhibition, % at 24.7 µM; actives 0.53% (n = 220,000)
Target sequence (P14598 whole entry, looked up): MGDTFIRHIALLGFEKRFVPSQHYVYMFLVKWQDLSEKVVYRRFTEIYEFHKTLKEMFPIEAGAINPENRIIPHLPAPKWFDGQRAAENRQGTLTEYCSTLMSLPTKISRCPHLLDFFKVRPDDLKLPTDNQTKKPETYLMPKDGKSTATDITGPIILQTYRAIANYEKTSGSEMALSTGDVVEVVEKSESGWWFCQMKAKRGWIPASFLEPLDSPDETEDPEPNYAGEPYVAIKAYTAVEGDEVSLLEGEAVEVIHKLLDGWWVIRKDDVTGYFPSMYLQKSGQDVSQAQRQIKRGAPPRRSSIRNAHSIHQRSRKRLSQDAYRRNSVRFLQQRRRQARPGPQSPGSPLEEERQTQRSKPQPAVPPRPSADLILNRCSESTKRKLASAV
RBBP9 inh = inhibitors of human serine hydrolase RBBP9; O75884; recombinant RBBP9, FP-Rh probe fluorescence polarization; inhibition, % at 7.94 µM; actives 0.2% (n = 220,000); AID 1515;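 active means inhibition above the campaign mean of all tested compounds plus 3 SD, cut at about 14% in these data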
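Material: RBBP9 protein. Amount: RBBP9 at 2.5 µM in dispensed solution, before mixing. Schedule: 30 min then 45 min, 25 °C. Medium: Tris buffer pH 8.0, NaCl, Pluronic. Measured by: fluorescence polarization. Measure: percent inhibition from mP, scaled between DMSO and no-protein wells. Replication: one well per compound.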
eIF4E 4G PPI = blocks eIF4E binding to eIF4G. TR-FRET eIF4E-eIF4GI(517-606) binding, 2 h. P63073+Q04637. actives 0.37% (n = 220,000). inhibition, % at 21.7 µM
Wee1 degr inh = blocks degradation of human Wee1 kinase; P30291; HeLa Luc-Wee1K328M stability, luciferase luminescence; 100% = proteasome inhibitor MG132 effect; reporter increase, % at 5 µM; actives 1.2% (n = 220,000); AID 1321;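 active means activation above the mean of all tested compounds plus 3 SD, set per screening run, cut at about 8.8% in these data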;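 further: cells exposed to compound for 20 h before luminescence read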
Hits are given with their value; n = inactive; x = no result given; ! = not confirmed by another sample; [ ] = dose if it differs, or a comment.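 How the source made its calls, unless noted: active means inhibition above about 30% (limit read from the data); inactive means the rest.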

SMILES	14-3-3 Bad inh	NCF1 inh	RBBP9 inh	eIF4E 4G PPI	Wee1 degr inh
COc1ccc(-c2cn3cc(C)ccc3n2)cc1OC	n	n	n	n	10.0
CCOc1ccc(Cc2nc(-c3nonc3N)no2)cc1OCC	n	n	n	n	n
CC(=O)c1cc2c(cc1NC(=O)c1ccccc1C)OCO2	n	n	n	n	n
CCOC(=O)c1ccc(N2C(=O)CC(Nc3ccc(O)cc3)C2=O)cc1 (stereo unspecified)	n	34.7	n	n	n
Cc1ccc(S(=O)(=O)NCCC(=O)OCC(=O)Nc2ccccc2Cl)cc1	n	33	n	n	n
CCCCc1ccc(-c2nc(-c3ccncc3)no2)cc1	n	61.5	n	n	n
CC(C)(CN1CCc2ccccc2C1)NS(=O)(=O)c1ccccc1	n	n	n	n	n
COc1cccc(C(=O)NC2=NCCS2)c1	n	n	n	n	n
COc1ccc(COc2ccccc2C(=O)Nc2ccccn2)cc1[N+](=O)[O-]	n	n	n	n	n
CCOc1ccc(NC(c2ccccn2)c2oc(CO)cc(=O)c2O)cc1 (stereo unspecified)	n	48	n	n	n
Cc1cccc2nc(-c3ccccc3)nc(N[C@@H](CO)c3ccccc3)c12	76[fluorescence artefact?]	n	n	n	n
O=C(NNc1cccc(Cl)c1)c1cccnc1Cl	n	n	n	n	9.4
NS(=O)(=O)c1ccc(NC(=O)CN2C(=O)CCC2=O)cc1	n	n	n	n	n
COc1ccc(CN(CCC#N)CCC2(c3ccccc3)CC(C)N(C)CC2C)cc1OC (stereo unspecified)	n	n	n	n	n
C/C(=N\OC(=O)c1c(-c2ccccc2Cl)noc1C)c1nccs1	n	n	n	n	n
COc1cc(CN2CCC(C(=O)NC3CCCC3)CC2)cc(Br)c1O	n	n	n	n	n
CCN(CC)C(=O)CSc1nc2cc3c(cc2c(=O)n1Cc1ccco1)OCO3	n	n	n	n	n
O=C(c1ccccc1Sc1ccc([N+](=O)[O-])cc1)N1CCCCC1	n	n	n	n	n
Nc1c(C(=O)Nc2nc3ccccc3s2)sc2nc(-c3cccs3)ccc12	96[fluorescence artefact?]	n	n	n	n
Fc1cccc(CSc2nc3ncccc3[nH]2)c1	n	n	n	n	n
CCOc1ccc(N(C(C)C(=O)Nc2ccc(OC)cc2)S(C)(=O)=O)cc1 (stereo unspecified)	n	n	n	n	n
COc1ccccc1N(CC(=O)N/N=C/c1ccc(C(=O)O)cc1)S(=O)(=O)c1ccc(C)cc1	n	n	n	n	9.0
O=C(Nc1ccc(F)cc1F)c1csc(-c2ccncc2)n1	n	n	n	n	n
O=C(Nc1cccc(-c2cn3ccccc3n2)c1)C1CC1	n	67	n	n	n
O=[N+]([O-])c1ccc(/C=C/C2=NN(c3ccccc3)C(c3ccco3)C2)cc1 (stereo unspecified)	n	33.8	n	n	n
SMILES	14-3-3 Bad inh	NCF1 inh	RBBP9 inh	eIF4E 4G PPI	Wee1 degr inh
CCOC(=O)c1nc2cc3n(c(C)c-2c1C)C(C)C(C)=C3C (stereo unspecified)	n	56	n	n	n
COc1ccccc1CCNC(=O)NC1CCCCC1	n	n	n	n	9.7
COc1ccccc1/C=C/C=N\N1CCN(Cc2ccccc2Cl)CC1	n	n	n	n	n
COc1ccc(/C=N/NC(=O)Cc2csc(Nc3cccc(C(F)(F)F)c3)n2)cc1C	n	n	n	n	n
S=C(NCc1ccccc1)NCc1ccc2c(c1)OCO2	n	n	n	n	8.9
COc1ccc(C2=NOC(C(=O)NCc3cccs3)C2)cc1OC (stereo unspecified)	n	n	n	n	n
COc1ccc(C(=O)N2CCC(N3CCN(c4ccccc4)CC3)CC2)cc1	89	n	n	n	n
O=C1CC(Cc2ccccc2)C(=O)N1CCCn1ccnc1 (stereo unspecified)	75	n	n	n	n
CC(C)NC(=O)NC(=O)COC(=O)C1(C)CC1(Cl)Cl (stereo unspecified)	n	n	n	n	n
O=C(Nc1ccc(O)cc1)C1CC=CCC1 (stereo unspecified)	x	56.4	n	x	n
Cc1c(NC(=O)C(C)N(c2ccccc2)S(C)(=O)=O)c(=O)n(-c2ccccc2)n1C (stereo unspecified)	n	n	n	n	n
COc1cc(-c2[nH]ncc2CN(C)Cc2cc(C)[nH]n2)cc(OC)c1OC	n	36	n	n	n
CC(C)NC(=S)N/N=C/c1c[nH]c2ccccc12	n	n	n	n	15.2
COc1ccc(C(OC(=O)c2c(C)noc2C)C(=O)NC2CCCC2)cc1 (stereo unspecified)	82	n	n	n	n
CCCn1c(SCC(=O)N2CCN(c3ccccc3)CC2)nc2ccccc2c1=O	n	n	n	n	n
Cc1ccc2[nH]c(=O)c(CN(CCCN(C)C)C(=S)NCCc3ccccc3)cc2c1	n	n	n	n	n
O=C(O)c1ccccc1N/N=C\c1ccnc2ccccc12	78	n	n	n	n
COC(=O)[C@H](CCSC)NS(=O)(=O)c1ccccc1Br	n	n	x	n	x
C/C(=N\NC(=O)c1[nH]c2c([N+](=O)[O-])cc(C)cc2c1-c1ccccc1)c1cccnc1	n	35	n	n	n
Cc1cc(C)c(NS(=O)(=O)c2ccc(NC(=O)CCC(=O)O)cc2)c(C)c1	n	n	n	n	n
O=C(O)CCC(=O)c1ccc2c(c1)CCCC2	n	n	n	n	15.0
c1ccc2[nH]c(-c3ccncc3)nc2c1	n	30!	n	n	n
CN(Cc1ccccc1)C(=O)c1ccc2c(c1)OCO2	n	n	n	n	n
COc1ccc(/C=N/n2cnc3c([nH]c4ccccc43)c2=O)cc1CO	n	n	n	n	n
Cc1cc(C(=O)COC(=O)C2=NNC(=O)CC2)c(C)n1CCc1ccccc1	n	n	n	n	n
SMILES	14-3-3 Bad inh	NCF1 inh	RBBP9 inh	eIF4E 4G PPI	Wee1 degr inh
OC1(C(F)(F)F)CC(c2ccc3ccccc3c2)=NO1 (stereo unspecified)	n	n	n	n	n
Cc1cc2oc(C(=O)N(Cc3ccccc3)C3CCS(=O)(=O)C3)cc(=O)c2cc1Cl (stereo unspecified)	88[fluorescence artefact?]	n	n	n	n
CCOc1cc(N2CCOCC2)c(OCC)cc1NS(=O)(=O)c1ccc(Cl)s1	83	59	n	n	n
COc1ccc(CCCc2nnc(SCc3nc4ccccc4c(=O)[nH]3)n2C)cc1C	n	n	n	n	n
CCOc1ccccc1N1CCN(Cc2cccc(OC)c2O)CC1	74	n	n	n	n
Cc1cc(C)c2c(=O)n(CC(=O)NC3CCCC3)sc2n1	n	42	n	n	n
Nc1c(C(=O)O)sc2nc(-c3ccccc3)cc(-c3ccc(F)cc3)c12	n	n	n	n	n
Cc1ccc(-c2nnc(N)s2)cc1	n	n	n	n	n
CCOc1ccc(/C=N/OCC(=O)NCc2ccc3c(c2)OCO3)cc1OC	n	n	n	n	n
O=C(Cc1ccc([N+](=O)[O-])cc1)Nc1ccc(Cl)cc1	n	77	n	n	n
c1ccc(OCc2nc3c4c(ncn3n2)-c2ccccc2CC42CCCC2)cc1	n	n	n	n	n
O=C(Cc1cccc(C(F)(F)F)c1)NCC(c1ccco1)N1CCCCC1 (stereo unspecified)	89	n	n	n	n
CCn1c(=O)c([N+](=O)[O-])c(NC2CCS(=O)(=O)C2)c2ccccc21 (stereo unspecified)	n	n	n	n	n
